Measured values from publication PMC3684861 (European journal of nuclear medicine and molecular imaging, 2011).

How the values were obtained:
[1] = system: Pgp at the BBB (whole brain); assay: Small-animal PET, whole brain as reference region for Pgp modulation at the BBB; format: in vivo, mouse; conditions: for tumoural activity uptake relative to brain activity uptake: scan 1, before unlabelled tariquidar; for brain AUC0-60 in scan 2 relative to scan 1: whole brain, scan 2 at 2 h after unlabelled tariquidar 15 mg/kg i.v.
[2] = cited from earlier work
[3] = system: EMT6 and EMT6Ar1.0 tumour sections (Pgp); assay: In vitro autoradiography on tumour sections; format: binding, mouse; conditions: for binding in EMT6Ar1.0 tumours compared to EMT6 tumours: radiotracer alone, 30 min incubation, 10 μm tumour slices
Outline: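 Frozen tumours from imaged mice were cut into 10 μm cryostat sections at −12°C, with 3 consecutive sections. Sections were thawed, preincubated in PBS, then incubated 30 min with ¹¹C-labelled Pgp radiotracer (about 20 MBq), alone or with unlabelled inhibitor (10 μM). They were washed in 20% (v/v) ethanol/PBS and distilled water, air-dried, exposed to a phosphor screen and scanned at 600 dpi.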

[4] = system: EMT6 tumours; assay: Static [18F]FDG PET, EMT6 tumours; format: in vivo, mouse; conditions: 10 min static PET scan at 60 min after injection
Outline: (§1)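 Female athymic NMRI-Foxn1^nu mice (6-8 weeks) had EMT6 and EMT6Ar1.0 cells (3-5 × 10⁵) injected subcutaneously into opposite upper flanks. At about 130 mm³ tumour size, mice (n=7) under isoflurane at about 37°C received [¹⁸F]FDG (6±3 MBq) i.v. A 10 min static microPET scan was taken at 60 min. Tumour ROIs were outlined manually, with SUV = (radioactivity/cm³ ÷ injected radioactivity) × body weight.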

[5] = system: EMT6Ar1.0 tumours; assay: Static [18F]FDG PET, EMT6Ar1.0 tumours; format: in vivo, mouse; conditions: 10 min static PET scan at 60 min after injection
Outline: as §1

[6] = system: Pgp overexpressing EMT6Ar1.0 tumours; format: in vivo, mouse
[7] = system: EMT6 tumours; format: in vivo, mouse; conditions: scan 2, 2 h after unlabelled tariquidar 15 mg/kg i.v.
[8] = cited from earlier work; remark: listed apart in the source
[9] = system: Pgp at the BBB; conditions: tariquidar dose 15 mg/kg; cited from earlier work
[10] = system: EMT6Ar1.0 cells; assay: In vitro cytotoxicity assay, EMT6Ar1.0 cells; format: cell-based, mouse; conditions: tariquidar ≥0.1 μM, 48 h, culture medium containing doxorubicin
Outline: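 The Pgp-overexpressing line was derived from EMT6 cells by culture under increasing doxorubicin concentrations and kept at 37°C, 5% CO₂. Cells were exposed to increasing test compound concentrations (0.01 to 10 μM) in their own culture medium for 48 h. Survival was expressed relative to control cells.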

[11] = system: EMT6 cells; assay: In vitro cytotoxicity assay, EMT6 cells; format: cell-based, mouse; conditions: tariquidar 0.01 to 10 μM, 48 h
Outline: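 EMT6 cells were grown as monolayers in Waymouth's MB 752/1 with 2.4 mM L-glutamine, 15% heat-inactivated FBS and penicillin/streptomycin at 37°C, 5% CO₂. Cells were exposed to increasing test compound concentrations (0.01 to 10 μM) in their culture medium for 48 h. Survival was expressed relative to control cells.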

Row | Compound | binding in EMT6Ar1.0 tumours compared to EMT6 tumours [3] | tumoural activity uptake relative to brain activity uptake [1] | brain AUC0-60 in scan 2 relative to scan 1 [1] | metabolism in vivo [2] | further results
1 | OC[C@H]1OC(O)[C@H]([18F])[C@@H](O)[C@@H]1O (some centres unmarked) [[^18F]FDG] | – | – | – | – | mean tumoural SUV±SD [4]: 1.86±0.49; mean tumoural SUV±SD [5]: 2.45±0.75
2 | COc1cc2c(cc1OC)CN(CCc1ccc(NC(=O)c3cc(OC)c(OC)cc3NC(=O)c3cnc4ccccc4c3)cc1)CC2 [[^11C]tariquidar] | 4.3 times | 2 to 3 times | 2.4±0.3 times | hardly metabolised | higher retention in EMT6Ar1.0 tumours than in EMT6 tumours ([6]; PET, AUC0-60): 50%; mean AUC0-60±SD of tumour time-activity curve (SUV) ([6]; scan 2, 2 h after unlabelled tariquidar 15 mg/kg i.v., EMT6Ar1.0 tumours): 45.6 ± 4.8 min; mean AUC0-60±SD of tumour time-activity curve (SUV) [7]: 31.7 ± 7.9 min
3 | COc1cc2c(cc1OC)CN(CCc1ccc(NC(=O)c3cc(OC)c(OC)cc3NC(=O)c3cnc4ccccc4c3)cc1)CC2 [tariquidar, Tariquidar dimesylate] | – | – | – | – | terminal elimination half-life [8]: 26 h; inhibition of Pgp at the BBB [9]: complete inhibition; cell survival rate [10]: < 5 % of control cells; effect on cell survival [11]: no effect
4 | 4-[^18F]fluoropaclitaxel [reference compound] | – | – | – | extensively metabolised | –

Further lines, with some results ahead:

Row | binding in EMT6Ar1.0 tumours compared to EMT6 tumours [3] | Compound | tumoural activity uptake relative to brain activity uptake [1] | brain AUC0-60 in scan 2 relative to scan 1 [1] | metabolism in vivo [2] | further results
5 | 2.1 times | COc1cc2c(cc1OC)CN(CCc1ccc(NC(=O)c3cccc4c(=O)c5cccc(OC)c5[nH]c34)cc1)CC2 [[^11C]elacridar] | 2 to 3 times | 3.5±0.4 times | hardly metabolised | –
6 | 1.3 times | COc1ccc(CCN([11CH3])CCC[C@](C#N)(c2ccc(OC)c(OC)c2)C(C)C)cc1OC [(R)-[^11C]verapamil, reference compound] | – | – | – | radiotracer binding after co-incubation ([3]; both tumours, co-incubation with unlabelled tariquidar, elacridar or verapamil (10 μM)): no significant reduction
